Data reported in PMC12155403 (RSC Medicinal Chemistry, 2025).

Legend:
MOLT-4 cells = assay: MOLT-4 cell viability; assay type: cell-based; conditions: for IC50: Homo sapiens, MOLT-4, 48 h, read-out: IC50 (MOLT-4 cells)
How it was run: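 MOLT-4 (T-ALL) cells, STR-profiled and mycoplasma-negative, were kept at 37 °C in 5% CO2. Between […] and 1 × 10^5 suspension cells were seeded per well and exposed to test compound for 48 h or 72 h. Viability was read with tetrazolium MTS reagent, and IC50 values were calculated from the viability data.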

NCI-H146 cells = conditions: read-out: IC50 (NCI-H146 cells); NCI-H146 SCLC cells; earlier work; cited from earlier work
SCLC cell lines = assay: Viability of a panel of SCLC cell lines; assay type: cell-based; conditions: 72 h
How it was run: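 SCLC lines came from the NCI-Navy Medical Oncology supply, with H146 from ATCC. Stocks were STR-profiled and mycoplasma-negative, kept at 37 °C and 5% CO2.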

MOLT-4 xenograft = assay: MOLT-4 T-ALL xenograft mouse model; assay type: in vivo; conditions: 1.5 mg kg−1, Q4D, i.p., MOLT-4 xenograft mice
How it was run: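 MOLT-4 cells (5 × 10^6) in RPMI:Matrigel 1:1 were implanted s.c. in the right flank of 5-week-old CB-17 SCID mice. At mean tumour ~150 mm3, mice were randomised (n = 6 per group) to vehicle or 1.5 mg kg−1 i.p. every 4 days. The vehicle was 50% Phosal 50 PG, 45% Miglyol 810 N and 5% polysorbate 80. Calipers were used twice weekly, volume = (L × W2) × 0.5.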

human platelets = assay: Human platelet viability assay; assay type: cell-based
platelets = assay: In vivo platelet toxicity assay; conditions: single dose 1.5 mg kg−1, i.p., mice
Bcl-xL [1] = biological target: T1, Bcl-xL (Homo sapiens, UniProt Q07817); assay: Bcl-xL degradation in MOLT-4 cells; assay type: cell-based
How it was run: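 MOLT-4 cells (RPMI 1640, 10% FBS, 1% penicillin–streptomycin, 37 °C, 5% CO2) were treated for 16 h across a concentration series, or at 100 nM over a time course. Where stated, cells had 1 μM MG-132 pretreatment for 2 h. Lysates were run on 4–20% Tris-glycine gels and blotted to PVDF, with ECL detection. Band densities were normalised to β-actin, three independent experiments, mean ± SD.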

[2] = system: PARP and caspase-3 cleavage; assay: Western blot of cleaved PARP and cleaved caspase-3 in MOLT-4 cells; assay type: cell-based; conditions: 16 h
How it was run: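 MOLT-4 cells were treated for 16 h across a concentration series. Lysates were immunoblotted (4–20% Tris-glycine gels, PVDF, 5% milk/TBST block, primary antibody overnight at 4 °C, HRP secondary, ECL) for cleaved PARP and cleaved caspase-3. Full-length PARP was detected by stripping and reprobing the membrane. Bands were normalised to β-actin.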

Bcl-xL [3] = biological target: T1, Bcl-xL; assay: Bcl-xL levels in human platelets; assay type: cell-based; conditions: 48 h

T1 sequence (Q07817 whole entry): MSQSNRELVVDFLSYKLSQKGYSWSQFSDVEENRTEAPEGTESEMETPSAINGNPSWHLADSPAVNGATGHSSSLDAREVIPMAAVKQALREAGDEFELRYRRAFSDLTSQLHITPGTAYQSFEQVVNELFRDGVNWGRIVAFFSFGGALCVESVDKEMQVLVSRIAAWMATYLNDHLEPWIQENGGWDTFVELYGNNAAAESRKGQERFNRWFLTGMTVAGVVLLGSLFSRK

IC50 (MOLT-4 cells) | SMILES | other results
10.4 nM | CN(CCOCCOCCOCCOc1cccc2c1C(=O)N(C1CCC(=O)NC1=O)C2=O)CC[C@H](CSc1ccccc1)Nc1ccc(S(=O)(=O)NC(=O)c2ccc(N3CCN(CC4=C(c5ccc(Cl)cc5)CCC(C)(C)C4)CC3)cc2)cc1S(=O)(=O)C(F)(F)F (stereo partly shown) [2a] | 
5.2 nM | CN(CCOCCOCCOCC#Cc1cccc2c1C(=O)N(C1CCC(=O)NC1=O)C2=O)CC[C@H](CSc1ccccc1)Nc1ccc(S(=O)(=O)NC(=O)c2ccc(N3CCN(CC4=C(c5ccc(Cl)cc5)CCC(C)(C)C4)CC3)cc2)cc1S(=O)(=O)C(F)(F)F (stereo partly shown) [2b] | fold increase in potency against MOLT-4 cells compared to 2a (MOLT-4 cells; vs 2a): 2 fold
6.2 nM | CN(CCOCCOCCOCCCc1cccc2c1C(=O)N(C1CCC(=O)NC1=O)C2=O)CC[C@H](CSc1ccccc1)Nc1ccc(S(=O)(=O)NC(=O)c2ccc(N3CCN(CC4=C(c5ccc(Cl)cc5)CCC(C)(C)C4)CC3)cc2)cc1S(=O)(=O)C(F)(F)F (stereo partly shown) [2c] | 
10.6 nM | CN(CCOCCOCCN1CCN(c2cccc3c2C(=O)N(C2CCC(=O)NC2=O)C3=O)CC1)CC[C@H](CSc1ccccc1)Nc1ccc(S(=O)(=O)NC(=O)c2ccc(N3CCN(CC4=C(c5ccc(Cl)cc5)CCC(C)(C)C4)CC3)cc2)cc1S(=O)(=O)C(F)(F)F (stereo partly shown) [2d] | fold weaker cellular activity than 2b (MOLT-4 cells; vs 2b, MOLT-4 cells): 2 fold
36.1 nM | CN(CCOCCOCCN1CCC(C#Cc2cccc3c2C(=O)N(C2CCC(=O)NC2=O)C3=O)CC1)CC[C@H](CSc1ccccc1)Nc1ccc(S(=O)(=O)NC(=O)c2ccc(N3CCN(CC4=C(c5ccc(Cl)cc5)CCC(C)(C)C4)CC3)cc2)cc1S(=O)(=O)C(F)(F)F (stereo partly shown) [2e] | fold reduced activity compared to 2d (MOLT-4 cells; vs 2d, MOLT-4 cells): ~4 fold
45.5 nM | CN(CCOCCOCCN1CCC(CCc2cccc3c2C(=O)N(C2CCC(=O)NC2=O)C3=O)CC1)CC[C@H](CSc1ccccc1)Nc1ccc(S(=O)(=O)NC(=O)c2ccc(N3CCN(CC4=C(c5ccc(Cl)cc5)CCC(C)(C)C4)CC3)cc2)cc1S(=O)(=O)C(F)(F)F (stereo partly shown) [2f] | 
14.3 nM | CN(CCOCCOCCOCC#Cc1ccc2c(c1)C(=O)N(C1CCC(=O)NC1=O)C2=O)CC[C@H](CSc1ccccc1)Nc1ccc(S(=O)(=O)NC(=O)c2ccc(N3CCN(CC4=C(c5ccc(Cl)cc5)CCC(C)(C)C4)CC3)cc2)cc1S(=O)(=O)C(F)(F)F (stereo partly shown) [3a] | fold reduced potency against MOLT-4 cells compared to 2b (MOLT-4 cells; vs C4-substituted 2b): ~3 fold
4.3 nM | CN(CCOCCOCCOCCCc1ccc2c(c1)C(=O)N(C1CCC(=O)NC1=O)C2=O)CC[C@H](CSc1ccccc1)Nc1ccc(S(=O)(=O)NC(=O)c2ccc(N3CCN(CC4=C(c5ccc(Cl)cc5)CCC(C)(C)C4)CC3)cc2)cc1S(=O)(=O)C(F)(F)F (stereo partly shown) [3b] | 
4.1 nM | CN(CCOCCOCCOCC#Cc1cccc2c1CN(C1CCC(=O)NC1=O)C2=O)CC[C@H](CSc1ccccc1)Nc1ccc(S(=O)(=O)NC(=O)c2ccc(N3CCN(CC4=C(c5ccc(Cl)cc5)CCC(C)(C)C4)CC3)cc2)cc1S(=O)(=O)C(F)(F)F (stereo partly shown) [4a] | 
4.5 nM | CN(CCOCCOCCOCCCc1cccc2c1CN(C1CCC(=O)NC1=O)C2=O)CC[C@H](CSc1ccccc1)Nc1ccc(S(=O)(=O)NC(=O)c2ccc(N3CCN(CC4=C(c5ccc(Cl)cc5)CCC(C)(C)C4)CC3)cc2)cc1S(=O)(=O)C(F)(F)F (stereo partly shown) [4b] | 
2.1 nM | CN(CCOCCOCCOCC#Cc1ccc2c(c1)CN(C1CCC(=O)NC1=O)C2=O)CC[C@H](CSc1ccccc1)Nc1ccc(S(=O)(=O)NC(=O)c2ccc(N3CCN(CC4=C(c5ccc(Cl)cc5)CCC(C)(C)C4)CC3)cc2)cc1S(=O)(=O)C(F)(F)F (stereo partly shown) [5a] | 
202 nM | CC1(C)CCC(c2ccc(Cl)cc2)=C(CN2CCN(c3ccc(C(=O)NS(=O)(=O)c4ccc(N[C@H](CCN5CCOCC5)CSc5ccccc5)c(S(=O)(=O)C(F)(F)F)c4)cc3)CC2)C1 [ABT-263, navitoclax, reference compound] | 
1.3 nM | CN(CCOCCOCCOCCCc1ccc2c(c1)CN(C1CCC(=O)NC1=O)C2=O)CC[C@H](CSc1ccccc1)Nc1ccc(S(=O)(=O)NC(=O)c2ccc(N3CCN(CC4=C(c5ccc(Cl)cc5)CCC(C)(C)C4)CC3)cc2)cc1S(=O)(=O)C(F)(F)F (stereo partly shown) [PZ671] | cell killing potency in SCLC cell lines compared to XZ739 (SCLC cell lines): more potent than XZ739; tumor growth (MOLT-4 xenograft): markedly suppressed the tumor growth; selectivity for MOLT-4 cells over platelets (human platelets): 25 fold; fold decrease in selectivity for MOLT-4 cells over platelets compared to XZ739 (human platelets; vs XZ739): ~5 fold; fold improved cellular activity against MOLT-4 cells compared to XZ739 (MOLT-4 cells; vs XZ739, listed as 5b): 8 fold; platelet count recovery (platelets): rapid recovery observed from the second day onward; time to almost complete Bcl-xL degradation (Bcl-xL [1]; MOLT-4 cells, 100 nM): 4 h; time to significantly reduced Bcl-xL protein levels (Bcl-xL [1]; MOLT-4 cells, 100 nM): ≤ 2 h; Bcl-xL degradation after proteasome inhibitor pretreatment (Bcl-xL [1]; MOLT-4 cells, pretreatment with 1 μM MG-132 for 2 h): blocked; fold enhanced degradation potency against Bcl-xL compared to XZ739 (Bcl-xL [1]; vs XZ739, MOLT-4 cells): ~6 fold; PARP and caspase-3 cleavage [2]: dose-dependently increased; concentration at which Bcl-xL is degraded in human platelets (Bcl-xL [3]): above 1 μM

Continued, compound first:

SMILES | IC50 (MOLT-4 cells) | other results
CC1(C)CCC(c2ccc(Cl)cc2)=C(CN2CCN(c3ccc(C(=O)NS(=O)(=O)c4ccc(N[C@H](CCNCCOCCOCCOCCNc5cccc6c5C(=O)N(C5CCC(=O)NC5=O)C6=O)CSc5ccccc5)c(S(=O)(=O)C(F)(F)F)c4)cc3)CC2)C1 (stereo partly shown) [1a] | 59.7 nM | 
CCN(CCOCCOCCOCCNc1cccc2c1C(=O)N(C1CCC(=O)NC1=O)C2=O)CC[C@H](CSc1ccccc1)Nc1ccc(S(=O)(=O)NC(=O)c2ccc(N3CCN(CC4=C(c5ccc(Cl)cc5)CCC(C)(C)C4)CC3)cc2)cc1S(=O)(=O)C(F)(F)F (stereo partly shown) [1b] | 52.8 nM | 
CC1(C)CCC(c2ccc(Cl)cc2)=C(CN2CCN(c3ccc(C(=O)NS(=O)(=O)c4ccc(N[C@H](CCN(CCOCCOCCOCCNc5cccc6c5C(=O)N(C5CCC(=O)NC5=O)C6=O)C5CC5)CSc5ccccc5)c(S(=O)(=O)C(F)(F)F)c4)cc3)CC2)C1 (stereo partly shown) [1d] | 297 nM | 
CC1(C)CCC(c2ccc(Cl)cc2)=C(CN2CCN(c3ccc(C(=O)NS(=O)(=O)c4ccc(N[C@H](CCN(CCOCCOCCOCCNc5cccc6c5C(=O)N(C5CCC(=O)NC5=O)C6=O)C5CCC5)CSc5ccccc5)c(S(=O)(=O)C(F)(F)F)c4)cc3)CC2)C1 (stereo partly shown) [1e] | 330 nM | 
CC1(C)CCC(c2ccc(Cl)cc2)=C(CN2CCN(c3ccc(C(=O)NS(=O)(=O)c4ccc(N[C@H](CCN(CCOCCOCCOCCNc5cccc6c5C(=O)N(C5CCC(=O)NC5=O)C6=O)C5COC5)CSc5ccccc5)c(S(=O)(=O)C(F)(F)F)c4)cc3)CC2)C1 (stereo partly shown) [1f] | 397 nM | 
CC1(C)CCC(c2ccc(Cl)cc2)=C(CN2CCN(c3ccc(C(=O)NS(=O)(=O)c4ccc(N[C@H](CCN(CCOCCOCCOCCNc5cccc6c5C(=O)N(C5CCC(=O)NC5=O)C6=O)CC5CCC5)CSc5ccccc5)c(S(=O)(=O)C(F)(F)F)c4)cc3)CC2)C1 (stereo partly shown) [1g] | 326 nM | 
CC1(C)CCC(c2ccc(Cl)cc2)=C(CN2CCN(c3ccc(C(=O)NS(=O)(=O)c4ccc(N[C@H](CCN(CCOCCOCCOCCNc5cccc6c5C(=O)N(C5CCC(=O)NC5=O)C6=O)C5CCCCC5)CSc5ccccc5)c(S(=O)(=O)C(F)(F)F)c4)cc3)CC2)C1 (stereo partly shown) [1i] | > 1000 nM | 
Cc1ncsc1-c1ccc([C@H](C)NC(=O)[C@@H]2C[C@@H](O)CN2C(=O)[C@@H](NC(=O)CCCCCC(=O)N2CCN(CC[C@H](CSc3ccccc3)Nc3ccc(S(=O)(=O)NC(=O)c4ccc(N5CCN(CC6=C(c7ccc(Cl)cc7)CCC(C)(C)C6)CC5)cc4)cc3S(=O)(=O)C(F)(F)F)CC2)C(C)(C)C)cc1 [DT2216] |  | IC50 (NCI-H146 cells): 278 nM
